Assay outcomes deposited in PubChem BioAssay by several laboratories.
Compounds with a hit are over-represented: about 11% of the library has one in this group of screens.
D1 mod: allosteric modulators of human D1 dopamine receptor | P21728 | HEK293 D1, CRE-luciferase, dopamine EC30 potentiation; actives deviate in either direction | B-score at 10 µM | actives 5.9% (n = 58,000);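 active means luminescence count or its row- and column-corrected plate score outside the 99.7% band of the plate's sample wells, on either side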
S1P1 ag pot: agonists and agonism potentiators of human S1P1 receptor | AID 449 | S1P1 CRE-bla cells, forskolin, beta-lactamase FRET, potentiator mode; S1P1 agonist co-added at EC20, 2 nM; 100% = saturating reference agonist, 0% = basal | P21453 | actives 0.57% (n = 56,000) | activation, % at 9.5 µM;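 active means activation above a cutoff set at the mean activation of all tested compounds plus 3 SD, cut at about 54% in these data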;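 further: forskolin at 4 µM as EC80 and the EC20 agonist is SEW2871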
Target sequence (P21453 whole entry, looked up): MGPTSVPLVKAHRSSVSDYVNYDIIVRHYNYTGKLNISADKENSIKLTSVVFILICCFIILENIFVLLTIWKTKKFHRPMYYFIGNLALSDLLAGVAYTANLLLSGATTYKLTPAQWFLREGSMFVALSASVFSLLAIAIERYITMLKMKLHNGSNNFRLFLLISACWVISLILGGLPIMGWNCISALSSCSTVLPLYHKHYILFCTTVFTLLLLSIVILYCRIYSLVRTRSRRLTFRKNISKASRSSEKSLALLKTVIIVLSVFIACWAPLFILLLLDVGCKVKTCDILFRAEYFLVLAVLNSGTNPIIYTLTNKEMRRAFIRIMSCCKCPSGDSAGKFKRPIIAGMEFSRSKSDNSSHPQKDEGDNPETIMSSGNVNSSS
M1 antag: antagonists of rat M1 muscarinic receptor; P08482; CHO-M1 cells, Fluo-4 calcium, ACh EC80 antagonist mode; hits give low values; B-score at 10 µM; actives 3.4% (n = 64,000);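 active means calcium fluorescence response, raw or row-and-column corrected B-score, differing from the plate sample mean either way at a set confidence level, mostly lower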
M1 ag: M1 muscarinic receptor agonism | actives 3% (n = 64,000) | AID 626 | B-score at 10 µM | CHO-M1 cells, Fluo-4 calcium fluorescence, agonist mode; hits give high values;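 active means fluorescence rise, raw or as B-score row- and column-corrected plate score, outside the 99.7% band of its plate's samples, either direction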
S1P3 agonist: activates the human S1P3 receptor; AID 373; S1P3 NFAT-BLA reporter cells, agonism, FRET ratio; relative to 1 µM S1P, basal subtracted; activation, % at 4.5 µM; Q99500; actives 0.1% (n = 60,000);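 active means activation above the screen-wide mean plus 3 SD, cut at about 4.5% in these data, passing the limit was not always enough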
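Measure – % activation relative to 1 µM S1P (100%), per plate · System – stable CHO line with human S1P3, Gα16, NFAT-BLA reporter · Timing – cells plated overnight, compound 4 h 37 °C, substrate 2 h RT · Technique – fluorescent BLA substrate, ex 405 nm, em 460/535 nm ratio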
Of the large screens only hits and unclear results are named; the others gave an inactive call.

CCOC(=O)Cc1cnc(NC(=O)Cn2nnc(-c3ccc(OCC)cc3)n2)s1	none
COc1ccc(C)cc1C(=O)CCC(=O)Nc1ccccc1N1CCOCC1	none
COCCCNC(=O)c1cn(Cc2c(F)cccc2Cl)nn1	D1 mod -3.93
CCOC(=O)N1CCN(S(=O)(=O)c2cc(Br)cnc2N)CC1	D1 mod -3.3 (no result: M1 antag, M1 ag)
c1cncc(-c2nc3c4ccccc4nc(N4CCC(N5CCCCC5)CC4)n3n2)c1	M1 antag -6.71
O=c1ccccn1Cc1ccccc1F	none
COC(=O)c1sccc1NC(=O)c1c(C)noc1C	none
C=CCn1c(SCC(=O)Nc2cc(C)nn2-c2ccccc2)nnc1C1CCCCC1	none (no result: S1P1 ag pot, S1P3 agonist)
Cc1nc2cc(NC(=O)COc3ccc(C#N)cc3)ccc2n1-c1ccccc1	none
O=S(=O)(Nc1nccs1)c1ccc(NS(=O)(=O)c2cccs2)cc1	none
[O-]/[N+](=C\c1ccncc1)c1ccc(Br)cc1	none (no result: S1P1 ag pot, S1P3 agonist)
CCN(CC)C(=O)C1CCCN(c2ncnc3c2cnn3-c2ccc(Cl)cc2)C1 (stereo not given)	D1 mod -3.59
O=C(c1ccc2nc(N3CCOCC3)sc2c1)N1CCC2(CC1)OCCO2	none
Cc1cc(C)cc(N2CCCn3c2nc2c3c(=O)n(CC(=O)OCc3ccccc3)c(=O)n2C)c1	D1 mod -1.1
Cn1cnnc1SCNC(=O)C(F)(F)F	none
O=C(NCc1ccccc1)N1CCC(c2nc3ccccc3[nH]2)CC1	none
CC(=O)C1=C(O)C(=O)N(Cc2ccco2)C1c1ccc(F)cc1 (stereo not given)	D1 mod -2.76
CC1CCN(C(=O)Cn2c(=O)n(Cc3ccc4c(c3)OCO4)c(=O)c3ccccc32)CC1	none (no result: D1 mod, M1 antag, M1 ag)
Cc1onc(-c2ccccc2Cl)c1C(=O)NCc1nc(-c2ccccc2)no1	none
Cc1ccc(-c2csc(NC(=O)CSc3ncn(-c4ccccc4)n3)n2)cc1	none
CC1(C)CC(=O)C2=C(C1)Oc1ncn3nc(-c4cccnc4)nc3c1C2c1ccccc1 (stereo not given)	none
COC(=O)c1ccccc1NC(=O)CN(c1ccccc1)S(=O)(=O)N(C)C	M1 antag 1.92
COCCn1c(=NC(=O)c2ccc3c(c2)OCO3)c(C#N)cc2c(=O)n3cccc(C)c3nc21	none
COc1cc(-c2nc3ccccn3c2NCC2CCCO2)ccc1O (stereo not given)	M1 ag 3.29
Cc1[nH]c2ccc(C(=O)OCCN(C)C)cc2c1C	D1 mod -4
CC(C)c1nnc(NC(=O)CC(=O)Nc2ccccc2C(=O)O)s1	none
CCc1nc(SCc2cccnc2)[nH]c(=O)c1C	none (no result: M1 antag, M1 ag)
CCN(CC)c1ccc2c(c1)oc(=O)c1c(Cl)cc(=O)oc12	M1 ag 45
N#CC1=C(N)C(C#N)(C#N)C2(C(=O)Nc3ccccc32)C2CCCC=C12 (stereo not given)	D1 mod -6.24 (no result: M1 antag, M1 ag)
COc1ccc(OCC(O)Cn2c(=N)n(CCN3CCCCC3)c3ccccc32)cc1 (stereo not given)	none
COc1ccc(CCNS(=O)(=O)c2cccc3nsnc23)cc1OC	none
COc1ccc(S(=O)(=O)NC(CC(=O)NCc2ccco2)c2ccco2)cc1 (stereo not given)	none
CC(C)c1ccc(OCC(O)CN2CCN(c3ccccc3)CC2)cc1 (stereo not given)	D1 mod -4.5
c1ccc(CCN2CCN(c3ncnc4c3cnn4-c3ccccc3)CC2)cc1	none (no result: S1P1 ag pot)
c1ccc(-c2cn3c4c(sc3n2)CCCC4)cc1	D1 mod -9.94
CCOC(=O)/C(C(N)=NCCO)=C(/O)c1ccccc1	none (no result: S1P1 ag pot)
OC(c1cccc(OCc2ccccc2)c1)c1nnc(-c2ccccc2)o1 (stereo not given)	S1P1 ag pot 111
COC(=O)c1ccc(CSc2nnc(-c3ccncc3)n2Cc2ccccc2)o1	none
COc1ccc2nc(-c3ccccc3)[nH]c2c1	D1 mod -5.3
Cc1nnc(Sc2nc3c(c(=O)n(C)c(=O)n3C)n2Cc2ccc(Cl)cc2)s1	none (no result: D1 mod, M1 antag, M1 ag)
COCCN(Cc1cc2cccc(C)c2n2nnnc12)C(=O)C(F)(F)F	none
CC1CC(C)CN(c2nc3c(c(=O)n(C)c(=O)n3C)n2C)C1 (stereo not given)	none
CCSC1=C(C#N)C(c2cccc(Br)c2)CC(=O)N1 (stereo not given)	M1 antag 10.6
CCN1CC=C2C(C#N)=C(N)C(C#N)(C#N)C(c3cc(Cl)ccc3Cl)C2C1 (stereo not given)	M1 ag 35
CCOC(=O)c1ccc(NC(=O)CSc2nnnn2CCCO)cc1	M1 antag 1.8
CC1(C)Cc2nc(N)c(C(=O)NCCO)cc2CO1	M1 antag 6.62 (no result: D1 mod)
Cc1c(NC(=O)CC(=O)Nc2c(C)n(C)n(-c3ccccc3)c2=O)c(=O)n(-c2ccccc2)n1C	none (no result: D1 mod)
CCCCOc1ccc(-c2nnn(CC(=O)Nc3ncc(CC(=O)OCC)s3)n2)cc1	M1 antag 2.5
OC(CN1C2=NCCN2c2ccccc21)c1ccccc1 (stereo not given)	none
COc1ccc2nc(NCc3ccccc3)[nH]c2c1	D1 mod -4.1
COc1ccc(NC(=O)C2CSC3c4ccccc4C(=O)N23)cc1 (stereo not given)	none (no result: D1 mod)
CCOC(=O)c1c(-c2ccccc2)csc1NC(=O)CSc1nnnn1C	M1 ag 3.2
CCN1CCn2c3c(c4cc(Cl)ccc42)CCCC31 (stereo not given)	M1 antag 1.8
CC(C)COc1ccc(-c2nnc(-c3ccco3)o2)cc1	D1 mod -5.5 (no result: M1 antag, M1 ag)
COC(=O)c1sc2nc(-c3ccco3)ccc2c1N	D1 mod -3.2
O=C(CCN1C(=O)C2C3C=CC(C3)C2C1=O)Nc1ccc(F)cc1 (stereo not given)	none
COc1ccc(N2CCCn3c2nc2c3c(=O)n(CCc3ccccc3)c(=O)n2C)cc1	D1 mod -2.8
COc1cc(C2NC(C(=O)O)CS2)ccc1OCc1ccccc1C#N (stereo not given)	D1 mod -2.8 (no result: M1 antag, M1 ag)
CC(NC(=O)c1cc2c(=O)n(C)c3ccccc3c2n1C)c1ccc2c(c1)OCCO2 (stereo not given)	D1 mod -4.62, M1 ag 4.41
Cc1ccc(Cn2nnc3c(=O)n(CC(=O)c4ccccc4)cnc32)cc1	none
O=C(Nc1ccc(CN2CCOCC2)cc1)c1cc2ccccc2oc1=O	D1 mod -5.57 (no result: S1P1 ag pot, S1P3 agonist)
CCN1CCN(c2ncnc3c2cnn3-c2ccccc2)CC1	none
CS(=O)(=O)c1ccc2nc(NC(=O)c3cccs3)sc2c1	D1 mod -5.7 (no result: S1P1 ag pot)
Cc1c(NC(=O)Cn2nc(C(=O)O)c3ccccc3c2=O)c(=O)n(-c2ccccc2)n1C	M1 antag 1
CCn1ncc(C2=NOC(C(=O)Nc3c(C)nn(Cc4ccc(F)cc4)c3C)C2)c1C (stereo not given)	M1 ag -2.5
Cc1c(NC(=O)C2CCCNC2=O)c(=O)n(-c2ccccc2)n1C (stereo not given)	M1 antag 0.69
Cc1cc(NCCCn2ccnc2)n2ncc(-c3ccccc3)c2n1	D1 mod -6.44
